# Data reported in ChEMBL document CHEMBL1130127, “Synthesis, photophysical properties, in vivo photosensitizing efficacy, and human serum albumin binding properties of some novel bacteriochlorins” (J Med Chem, 1997).
# Activity calls are given as the source filed them. The calls are words filed in the database; no cut-off is given here.
# Experiments:
# [1] = biological target: T1, Albumin (Homo sapiens, UniProt P02768); experiment: Binding affinity against Human serum albumin(Site I).
# Outline: (§1)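 Fluorometric titration: HSA and sensitizer fixed at 1 × 10^-6 mol/L. Site probe varied 4 × 10^-7 to 2 × 10^-6 mol/L: DNSA for site I, read at 472 nm; DP for site II, read at 476 nm; excitation 340 nm. Incubated 4 °C, pH 7.0, 4 h, dark. Bound probe taken from standard curves of free probe (water) and HSA-bound probe (2.5 × 10^-5 mol/L HSA).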
# [2] = tested on: Mus musculus; experiment: The compound was tested in vivo for photosensitizing efficacy in DBA/2 Mice transplanted with SMT/F tumors and the activity is expressed as % response (11-15 days) 3 hours post injection at 5.0 mg/kg concentration; format: functional
# Outline: (§2)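 Female DBA/2 HA-DD mice, 5-7 weeks old. A 1 mm SMT-F tumor piece from a donor was trocar-implanted subcutaneously in the axilla. At about 5 mm tumor diameter, sensitizer in 1% Tween 80/water was given iv; dose was based on extinction coefficient. At 3 or 24 h after injection, restrained mice had the tumor lit with 135 J/cm2 laser light at the in vivo long-wavelength maximum. Tumor response was followed to day 30; six mice/group.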
# [3] = tested on: Mus musculus; experiment: The compound was tested in vivo for photosensitizing efficacy in DBA/2 Mice transplanted with SMT/F tumors and the activity is expressed as % response (11-15 days) 3 hours post injection at 1 mg/kg concentration; No response; format: functional, organism-based; parameters: dose 1 mg/kg; outline: as §2
# [4] = tested on: Mus musculus; experiment: The compound was tested in vivo for photosensitizing efficacy in DBA/2 Mice transplanted with SMT/F tumors and the activity is expressed as % response (6-10 days) 3 hours post injection at 5.0 mg/kg concentration; format: functional; outline: as §2
# [5] = tested on: Mus musculus; experiment: The compound was tested in vivo for photosensitizing efficacy in DBA/2 Mice transplanted with SMT/F tumors and the activity is expressed as % response (11-15 days) 3 hours post injection at 2.5 mg/kg concentration; format: functional; outline: as §2
# [6] = tested on: Mus musculus; experiment: The compound was tested in vivo for photosensitizing efficacy in DBA/2 Mice transplanted with SMT/F tumors and the activity is expressed as % response (21-25 days) 3 hours post injection at 2.5 mg/kg concentration; format: functional; outline: as §2
# [7] = tested on: Mus musculus; experiment: The compound was tested in vivo for photosensitizing efficacy in DBA/2 Mice transplanted with SMT/F tumors and the activity is expressed as % response (1-5 days) 3 hours post injection at 2.5 mg/kg concentration; format: functional; outline: as §2
# [8] = tested on: Mus musculus; experiment: The compound was tested in vivo for photosensitizing efficacy in DBA/2 Mice transplanted with SMT/F tumors and the activity is expressed as % response (26-30 days) 3 hours post injection at 1 mg/kg concentration; No response; format: functional, organism-based; parameters: dose 1 mg/kg; outline: as §2
# [9] = tested on: Mus musculus; experiment: The compound was tested in vivo for photosensitizing efficacy in DBA/2 Mice transplanted with SMT/F tumors and the activity is expressed as % response (26-30 days) 3 hours post injection at 5.0 mg/kg concentration; No response; format: functional, organism-based; parameters: dose 5 mg/kg; outline: as §2
# [10] = tested on: Mus musculus; experiment: The compound was tested in vivo for photosensitizing efficacy in DBA/2 Mice transplanted with SMT/F tumors and the activity is expressed as % response (16-20 days) 3 hours post injection at 5.0 mg/kg concentration; format: functional; outline: as §2
# [11] = tested on: Mus musculus; experiment: The compound was tested in vivo for photosensitizing efficacy in DBA/2 Mice transplanted with SMT/F tumors and the activity is expressed as % response (1-5 days) 3 hours post injection at 5.0 mg/kg concentration; format: functional; outline: as §2
# [12] = tested on: Mus musculus; experiment: The compound was tested in vivo for photosensitizing efficacy in DBA/2 Mice transplanted with SMT/F tumors and the activity is expressed as % response (16-20 days) 3 hours post injection at 2.5 mg/kg concentration; format: functional; outline: as §2
# [13] = tested on: Mus musculus; experiment: The compound was tested in vivo for photosensitizing efficacy in DBA/2 Mice transplanted with SMT/F tumors and the activity is expressed as % response (26-30 days) 3 hours post injection at 2.5 mg/kg concentration; format: functional; outline: as §2
# [14] = tested on: Mus musculus; experiment: The compound was tested in vivo for photosensitizing efficacy in DBA/2 Mice transplanted with SMT/F tumors and the activity is expressed as % response (1-5 days) 3 hours post injection at 2 1 mg/kg concentration; No response; format: functional, organism-based; parameters: dose 1 mg/kg; settings: at 1 mg/kg; outline: as §2
# [15] = tested on: Mus musculus; experiment: The compound was tested in vivo for photosensitizing efficacy in DBA/2 Mice transplanted with SMT/F tumors and the activity is expressed as % response (21-25 days) 3 hours post injection at 1 mg/kg concentration; No response; format: functional, organism-based; parameters: dose 1 mg/kg; outline: as §2
# [16] = tested on: Mus musculus; experiment: The compound was tested in vivo for photosensitizing efficacy in DBA/2 Mice transplanted with SMT/F tumors and the activity is expressed as % response (21-25 days) 3 hours post injection at 5.0 mg/kg concentration; No response; format: functional, organism-based; parameters: dose 5 mg/kg; outline: as §2
# [17] = biological target: T1, Albumin; experiment: Binding affinity against Human serum albumin(Site II).; outline: as §1
# [18] = tested on: Mus musculus; experiment: The compound was tested in vivo for photosensitizing efficacy in DBA/2 Mice transplanted with SMT/F tumors and the activity is expressed as % response (6-10 days) 3 hours post injection at 1 mg/kg concentration; No response; format: functional, organism-based; parameters: dose 1 mg/kg; outline: as §2
# [19] = tested on: Mus musculus; experiment: The compound was tested in vivo for photosensitizing efficacy in DBA/2 Mice transplanted with SMT/F tumors and the activity is expressed as % response (16-20 days) 3 hours post injection at 1 mg/kg concentration; No response; format: functional, organism-based; parameters: dose 1 mg/kg; outline: as §2
# [20] = tested on: Mus musculus; experiment: The compound was tested in vivo for photosensitizing efficacy in DBA/2 Mice transplanted with SMT/F tumors and the activity is expressed as % response (6-10 days) 3 hours post injection at 2.5 mg/kg concentration; format: functional; outline: as §2
# T1 sequence (P02768 whole entry): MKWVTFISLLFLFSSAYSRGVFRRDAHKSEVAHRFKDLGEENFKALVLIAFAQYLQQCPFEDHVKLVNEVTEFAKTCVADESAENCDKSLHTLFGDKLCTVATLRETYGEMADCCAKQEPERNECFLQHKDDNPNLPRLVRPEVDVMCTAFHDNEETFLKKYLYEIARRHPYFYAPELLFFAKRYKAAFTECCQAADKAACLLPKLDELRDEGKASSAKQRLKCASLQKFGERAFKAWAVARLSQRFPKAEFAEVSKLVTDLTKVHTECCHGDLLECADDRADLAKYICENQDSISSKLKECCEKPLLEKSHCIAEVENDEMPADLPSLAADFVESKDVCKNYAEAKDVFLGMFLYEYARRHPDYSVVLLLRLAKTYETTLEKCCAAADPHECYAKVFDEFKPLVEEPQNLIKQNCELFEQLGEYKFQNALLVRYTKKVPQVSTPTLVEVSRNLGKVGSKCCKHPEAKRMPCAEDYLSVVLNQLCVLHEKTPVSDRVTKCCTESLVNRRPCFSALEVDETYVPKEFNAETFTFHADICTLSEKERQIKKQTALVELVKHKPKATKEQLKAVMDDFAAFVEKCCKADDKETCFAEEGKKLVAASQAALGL
smiles,measurement,setting,value
CCc1c(C)c2[nH]c1cc1[nH]c(cc3nc4c(c5nc(c2C=O)[C@@H](C)[C@@H]5CCC(=O)OC)CCC4=C3C)C(=O)C1(C)CC (stereo not given in full),Binding constant,[1],500000 l M-1
same,Response,[2],60%
same,Response,[3],inactive
same,Response,[4],60%
same,Response,[5],80%
same,Response,[6],60%
same,Response,[7],100%
same,Response,[8],inactive
same,Response,[9],inactive
same,Response,[10],0%
same,Response,[11],100%
same,Response,[12],60%
same,Response,[13],20%
same,Response,[14],inactive
same,Response,[15],inactive
same,Response,[16],inactive
same,Binding constant,[17],500000 l M-1
same,Response,[18],inactive
same,Response,[19],inactive
same,Response,[20],100%
